Laboratory results: ChEMBL document CHEMBL2093137, “WHO-TDR NTD Screening”
Values after ≈ are worked out from the molar mass of the structure shown.

Tests used:
[1] = test system: Leishmania infantum; test: WHO-TDR: Leishmaniasis; format: functional, organism-based, Mus musculus; conditions: Macrophage
How it was run: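 Following previously published standard procedures, a whole-organism screen was run on Leishmania infantum MHOM/MA(BE)/67 amastigotes within murine peritoneal macrophages, with a reference drug as positive control. The 10,000 compounds tested formed a diverse Life Chemicals library filtered for drug-likeness and reactive groups. Potency against the parasite is reported as IC50.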

[2] = test system: Brugia malayi; test: (§1) WHO-TDR: Lymphatic Filariasis; format: functional; parameters: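 tested at 10 µM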
How it was run: (§2)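 A diverse library of 10,000 compounds from Life Chemicals was screened against Brugia malayi microfilariae in a whole-organism assay. The library had been filtered for drug-likeness and reactive groups. Activity is given as percent inhibition and as IC50.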

[3] = test system: Schistosoma mansoni; test: WHO-TDR: Schistosomiasis; format: functional; parameters: concentration or dose not given beside the values
How it was run: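 A diverse library of 10,000 compounds from Life Chemicals, filtered for drug-likeness and reactive groups, was screened against whole larval and/or adult Schistosoma mansoni worms of the Puerto Rican strain. Previously published standard procedures were followed, with a reference drug as positive control. Activity is given as percent inhibition and as IC50.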

[4] = test system: Trypanosoma cruzi; test: WHO-TDR: Chagas disease; format: functional, organism-based, Homo sapiens; conditions: MRC5
How it was run: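 Each IC50 reflects antiparasitic potency against intracellular amastigotes of Trypanosoma cruzi Tulahuen CL2 beta-galactosidase strain. These were cultured in MRC-5SV2 human lung fibroblasts and exposed to a 10,000-compound diverse Life Chemicals library screened according to published standard procedures with a reference drug as positive control.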

[5] = test system: Onchocerca ochengi; test: (§3) WHO-TDR: Onchocerciasis; format: functional; parameters: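 at 12.5 µM on microfilariae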
How it was run: (§4)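 A diverse library of 10,000 compounds from Life Chemicals, filtered for drug-likeness and reactive groups, was screened against whole microfilariae of Onchocerca ochengi or Onchocerca lienalis. These animal pathogens served as stand-ins for the human parasite. Activity is given as percent inhibition and as IC50.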

[6] = test system: Plasmodium falciparum K1; test: WHO-TDR: Malaria; format: functional, organism-based, Homo sapiens; conditions: Erythrocyte
How it was run: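 Following previously published standard procedures, with a reference drug serving as positive control, compounds were tested on the Plasmodium falciparum K1 strain inside human red blood cells. The 10,000-compound diverse set came from Life Chemicals after filtering for drug-likeness and reactive groups. Potency against the parasite appears as IC50.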

[7] = test system: Brugia malayi; test: as §1; format: functional; parameters: concentration or dose not given beside the values; how it was run: as §2; remark: listed apart in the source
[8] = WHO-TDR: Cytotoxicity; format: toxicity, cell-based; conditions: human, MRC5 cells
[9] = test system: Trypanosoma brucei brucei; test: WHO-TDR: Human African Trypanosomiasis (HAT); format: functional, organism-based; conditions: Squib-427
How it was run: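 Bloodstream forms of the Trypanosoma brucei Squib 427 strain were tested in a whole-organism screen with a diverse library from Life Chemicals of 10,000 compounds. Before screening, the library was filtered for drug-likeness and for reactive groups. The assay used previously published standard procedures and included reference drugs as positive controls. Potency against the parasite is expressed as IC50.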

[10] = test system: Onchocerca ochengi; test: as §3; format: functional; parameters: concentration or dose not given beside the values; how it was run: as §4; remark: listed apart in the source

## Cc1ccc(-n2ccnc2N2CCN(C(=O)c3ccccc3SC(F)F)CC2)cc1
[1]
  IC50: > 13.9 µg/mL
[2]
  % Inhibition: 0%
[3]
  % Inhibition: 58.3%
[4]
  IC50: 0.531 µg/mL (≈ 1.24 µM)
[5]
  % Inhibition: 100%
[6]
  IC50: 3.65 µg/mL (≈ 8.53 µM)
[7]
  % Inhibition: 0%
[8]
  IC50: 13.9 µg/mL (≈ 32.6 µM)
[9]
  IC50: 4.57 µg/mL (≈ 10.7 µM)

## O=C(C1CCCC1)N1CCc2ccc(NS(=O)(=O)c3ccc4c(c3)OCCO4)cc21
[1]
  IC50: 0.416 µg/mL (≈ 0.971 µM)
[2]
  % Inhibition: 0%
[3]
  % Inhibition: 0%
[4]
  IC50: > 12.9 µg/mL
[5]
  % Inhibition: 0%
[6]
  IC50: > 12.9 µg/mL
[7]
  % Inhibition: 0%
[8]
  IC50: > 12.9 µg/mL
[9]
  IC50: > 12.9 µg/mL

## O=C(Nc1ccc(C(F)(F)F)cc1)N1CCN(Cc2nnnn2-c2ccccc2)CC1
[1]
  IC50: > 12.9 µg/mL
[2]
  % Inhibition: 0%
[4]
  IC50: > 12.9 µg/mL
[5]
  % Inhibition: 100%
[6]
  IC50: > 12.9 µg/mL
[7]
  % Inhibition: 0%
[8]
  IC50: > 12.9 µg/mL
[9]
  IC50: 6.01 µg/mL (≈ 13.9 µM)

## N#Cc1cnc2c(F)cccc2c1Nc1ccc(Br)cc1
[1]
  IC50: > 11.4 µg/mL
[2]
  % Inhibition: 0%
[3]
  % Inhibition: 0%
[4]
  IC50: > 11.4 µg/mL
[5]
  % Inhibition: 100%
[6]
  IC50: > 11.4 µg/mL
[7]
  % Inhibition: 0%
[8]
  IC50: > 11.4 µg/mL
[9]
  IC50: > 11.4 µg/mL

## O=C(C1CC1)N1CCc2ccc(NS(=O)(=O)c3ccc4c(c3)CCCC4)cc21
[1]
  IC50: > 11.9 µg/mL
[2]
  % Inhibition: 0%
[3]
  % Inhibition: 0%
[4]
  IC50: 0.829 µg/mL (≈ 2.09 µM)
[5]
  % Inhibition: 0%
[6]
  IC50: > 11.9 µg/mL
[7]
  % Inhibition: 0%
[8]
  IC50: 1.28 µg/mL (≈ 3.24 µM)
[9]
  IC50: 3.85 µg/mL (≈ 9.71 µM)

## Cc1cc(NC(=O)C2CCCN(S(=O)(=O)c3ccccc3)C2)on1 (stereo not drawn)
[1]
  IC50: 0.339 µg/mL (≈ 0.97 µM)
[2]
  % Inhibition: 0%
[3]
  % Inhibition: 41.7%
[4]
  IC50: > 10.5 µg/mL
[5]
  % Inhibition: 0%
[6]
  IC50: > 10.5 µg/mL
[7]
  % Inhibition: 0%
[8]
  IC50: > 10.5 µg/mL
[9]
  IC50: > 10.5 µg/mL

## CN(c1ccccc1)c1nnc(-c2ccc(NC(=O)Cc3cccs3)cc2)s1
[1]
  IC50: 3.95 µg/mL (≈ 9.71 µM)
[2]
  % Inhibition: 25%
[4]
  IC50: > 12.2 µg/mL
[5]
  % Inhibition: 100%
[6]
  IC50: > 12.2 µg/mL
[7]
  % Inhibition: 0%
[8]
  IC50: > 12.2 µg/mL
[9]
  IC50: > 12.2 µg/mL

## O=C(Nc1nnc(-c2ccno2)o1)c1nc2ccccc2s1
[1]
  IC50: > 9.4 µg/mL
[3]
  % Inhibition: 0%
[4]
  IC50: > 9.4 µg/mL
[10]
  % Inhibition: 0%
[5]
  % Inhibition: 100%
[6]
  IC50: 6.88 µg/mL (≈ 22 µM)
[8]
  IC50: > 9.4 µg/mL
[9]
  IC50: > 9.4 µg/mL

## CC(C)CN1C(=O)C(C)(C)COc2cc(NS(=O)(=O)c3ccccc3Br)ccc21
[1]
  IC50: > 14.4 µg/mL
[3]
  % Inhibition: 0%
[4]
  IC50: 4.3 µg/mL (≈ 8.93 µM)
[10]
  % Inhibition: 0%
[5]
  % Inhibition: 100%
[6]
  IC50: > 14.4 µg/mL
[8]
  IC50: > 14.4 µg/mL
[9]
  IC50: 4.62 µg/mL (≈ 9.6 µM)

## CN(C)C(CNC(=O)c1ccc(-c2ccccc2)cc1)c1ccsc1 (stereo not drawn)
[1]
  IC50: > 10.5 µg/mL
[3]
  % Inhibition: 0%
[4]
  IC50: 3.32 µg/mL (≈ 9.49 µM)
[10]
  % Inhibition: 0%
[5]
  % Inhibition: 0%
[6]
  IC50: 8.47 µg/mL (≈ 24.2 µM)
[8]
  IC50: > 10.5 µg/mL
[9]
  IC50: 0.395 µg/mL (≈ 1.13 µM)

## O=C(CN1CCC(C(=O)Nc2ccc(Oc3ccccc3)cc2)CC1)Nc1ccc(F)cc1
[1]
  IC50: 0.695 µg/mL (≈ 1.55 µM)
[3]
  % Inhibition: 0%
[4]
  IC50: > 13.4 µg/mL
[10]
  % Inhibition: 0%
[5]
  % Inhibition: 0%
[6]
  IC50: > 13.4 µg/mL
[8]
  IC50: > 13.4 µg/mL
[9]
  IC50: > 13.4 µg/mL

## Cc1ccc(NC(=O)CN2CCC(C(=O)NCCc3c[nH]c4ccccc34)CC2)c(C)c1
[1]
  IC50: > 13 µg/mL
[3]
  % Inhibition: 0%
[4]
  IC50: 4.92 µg/mL (≈ 11.4 µM)
[10]
  % Inhibition: 0%
[5]
  % Inhibition: 100%
[6]
  IC50: > 13 µg/mL
[8]
  IC50: > 13 µg/mL
[9]
  IC50: > 13 µg/mL

## Cc1ccc(S(=O)(=O)N2CCCCC2CC(=O)Nc2ccc(F)c(C(F)(F)F)c2)cc1 (stereo not drawn)
[1]
  IC50: > 13.8 µg/mL
[3]
  % Inhibition: 0%
[4]
  IC50: 0.889 µg/mL (≈ 1.94 µM)
[10]
  % Inhibition: 0%
[5]
  % Inhibition: 0%
[6]
  IC50: > 13.8 µg/mL
[8]
  IC50: > 13.8 µg/mL
[9]
  IC50: 6.11 µg/mL (≈ 13.3 µM)

## Cc1nn2c(=O)[nH]c(SCc3ccccn3)nc2c1-c1ccccc1
[1]
  IC50: > 10.5 µg/mL
[3]
  % Inhibition: 0%
[4]
  IC50: > 10.5 µg/mL
[10]
  % Inhibition: 0%
[5]
  % Inhibition: 100%
[6]
  IC50: > 10.5 µg/mL
[8]
  IC50: > 10.5 µg/mL
[9]
  IC50: > 10.5 µg/mL

## CCCOc1nn(CCC)cc1C(=O)N1CCN(c2ccccc2Cl)CC1
[1]
  IC50: > 11.7 µg/mL
[3]
  % Inhibition: 0%
[4]
  IC50: 3.06 µg/mL (≈ 7.83 µM)
[10]
  % Inhibition: 0%
[5]
  % Inhibition: 100%
[6]
  IC50: > 11.7 µg/mL
[8]
  IC50: > 11.7 µg/mL
[9]
  IC50: 3.89 µg/mL (≈ 9.95 µM)

## Cc1cc(=O)[nH]c(-n2nc(C)cc2NC(=O)C2c3ccccc3Oc3ccccc32)n1
[1]
  IC50: 4.01 µg/mL (≈ 9.71 µM)
[3]
  % Inhibition: 50%
[4]
  IC50: < 0.124 µg/mL
[10]
  % Inhibition: 0%
[5]
  % Inhibition: 0%
[6]
  IC50: 0.657 µg/mL (≈ 1.59 µM)
[8]
  IC50: 0.504 µg/mL (≈ 1.22 µM)
[9]
  IC50: 0.876 µg/mL (≈ 2.12 µM)

## C=CCN1C(=O)C(C)(C)COc2ccc(NS(=O)(=O)c3ccc4c(c3)CCCC4)cc21
[1]
  IC50: 4.28 µg/mL (≈ 9.71 µM)
[3]
  % Inhibition: 0%
[4]
  IC50: 11.4 µg/mL (≈ 26 µM)
[10]
  % Inhibition: 0%
[5]
  % Inhibition: 100%
[6]
  IC50: > 13.2 µg/mL
[8]
  IC50: > 13.2 µg/mL
[9]
  IC50: > 13.2 µg/mL

## Cc1ccc(C)c(C(=O)Nc2ccc3c(c2)CCC(=O)N3Cc2ccccc2)c1
[1]
  IC50: > 11.5 µg/mL
[3]
  % Inhibition: 0%
[4]
  IC50: > 11.5 µg/mL
[10]
  % Inhibition: 0%
[5]
  % Inhibition: 75%
[6]
  IC50: > 11.5 µg/mL
[8]
  IC50: > 11.5 µg/mL
[9]
  IC50: 0.416 µg/mL (≈ 1.08 µM)

## NC(=O)c1cc(-c2ccccc2)sc1NC(=O)Cc1ccc2c(c1)OCO2
[1]
  IC50: > 11.4 µg/mL
[3]
  % Inhibition: 0%
[4]
  IC50: > 11.4 µg/mL
[10]
  % Inhibition: 0%
[5]
  % Inhibition: 100%
[6]
  IC50: 5.1 µg/mL (≈ 13.4 µM)
[8]
  IC50: > 11.4 µg/mL
[9]
  IC50: 3.65 µg/mL (≈ 9.6 µM)

## CCOC(=O)c1ccc(NC(=O)CC2CCCCN2S(=O)(=O)c2ccc(OC)cc2)cc1 (stereo not drawn)
[1]
  IC50: > 13.8 µg/mL
[3]
  % Inhibition: 0%
[4]
  IC50: 0.449 µg/mL (≈ 0.975 µM)
[10]
  % Inhibition: 0%
[5]
  % Inhibition: 0%
[6]
  IC50: > 13.8 µg/mL
[8]
  IC50: 2.03 µg/mL (≈ 4.4 µM)
[9]
  IC50: 4.53 µg/mL (≈ 9.83 µM)

## CCc1cc(=O)[nH]c(-n2nc(C)cc2NC(=O)Cc2cccs2)n1
[1]
  IC50: > 10.3 µg/mL
[3]
  % Inhibition: 0%
[4]
  IC50: 0.276 µg/mL (≈ 0.804 µM)
[10]
  % Inhibition: 0%
[5]
  % Inhibition: 100%
[6]
  IC50: 0.493 µg/mL (≈ 1.44 µM)
[8]
  IC50: 0.293 µg/mL (≈ 0.853 µM)
[9]
  IC50: 0.338 µg/mL (≈ 0.983 µM)
